Data reported in ChEMBL document CHEMBL1142412, “Bis-(-)-nor-meptazinols as novel nanomolar cholinesterase inhibitors with high inhibitory potency on amyloid-beta aggregation” (J Med Chem, 2008).

Legend:
Mus musculus = species on record: Mus musculus; experiment: Selectivity for mouse brain AChE over mouse serum BChE; assay type: tissue-based
Acetylcholinesterase [1] = target: T1, Acetylcholinesterase (Mus musculus, UniProt P21836); experiment: Inhibition of mouse brain AChE
T1 sequence (P21836 whole entry): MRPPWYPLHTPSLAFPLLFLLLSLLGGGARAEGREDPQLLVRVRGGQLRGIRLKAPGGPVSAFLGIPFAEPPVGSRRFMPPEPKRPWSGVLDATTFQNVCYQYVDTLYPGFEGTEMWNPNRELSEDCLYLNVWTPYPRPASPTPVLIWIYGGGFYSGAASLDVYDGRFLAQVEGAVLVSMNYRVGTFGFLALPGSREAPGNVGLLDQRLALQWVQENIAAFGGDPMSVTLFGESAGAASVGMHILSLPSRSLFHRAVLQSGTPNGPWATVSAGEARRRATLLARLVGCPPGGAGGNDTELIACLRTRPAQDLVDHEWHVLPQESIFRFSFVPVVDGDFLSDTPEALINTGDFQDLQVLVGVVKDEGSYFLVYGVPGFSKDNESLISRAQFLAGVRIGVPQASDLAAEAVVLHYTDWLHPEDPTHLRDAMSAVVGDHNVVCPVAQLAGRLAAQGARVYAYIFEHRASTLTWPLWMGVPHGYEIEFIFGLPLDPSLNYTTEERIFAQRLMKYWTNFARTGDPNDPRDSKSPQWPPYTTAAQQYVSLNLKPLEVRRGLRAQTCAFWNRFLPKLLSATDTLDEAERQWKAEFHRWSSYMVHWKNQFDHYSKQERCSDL

Cholinesterase = Cholinesterase (Mus musculus, UniProt Q03311); experiment: Inhibition of mouse serum BChE
How it was run: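 Modified Ellman assay with mouse serum as the enzyme source. Inhibitor at several concentrations, preincubated 20 min at 37 °C with DTNB. Substrate butyrylthiocholine iodide 0.05 mM. ΔA412 read at 25 °C. IC50 by nonlinear regression of log concentration–response. Mean ± SEM of at least three independent measures.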

Acetylcholinesterase [2] = target: T2, Acetylcholinesterase (Homo sapiens, UniProt P22303); experiment: Inhibition of human recombinant AChE-induced amyloid beta aggregation at 200 uM by thioflavin T fluorescence method
How it was run: (§1)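 Aβ(1–40), stock from HFIP, dissolved in DMSO, final 230 µM, incubated 48 h at room temperature in 0.215 M sodium phosphate pH 8.0 with human recombinant AChE (final 2.3 µM, Aβ:AChE 100:1) ± inhibitor. […] Run in duplicate.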

Acetylcholinesterase [3] = target: T2, Acetylcholinesterase; experiment: Inhibition of human recombinant AChE-induced amyloid beta aggregation at 100 uM by thioflavin T fluorescence method; how it was run: as §1
Acetylcholinesterase [4] = target: T2, Acetylcholinesterase; experiment: Inhibition of human recombinant AChE-induced amyloid beta aggregation by thioflavin T fluorescence method; how it was run: as §1

T2 sequence (P22303 whole entry): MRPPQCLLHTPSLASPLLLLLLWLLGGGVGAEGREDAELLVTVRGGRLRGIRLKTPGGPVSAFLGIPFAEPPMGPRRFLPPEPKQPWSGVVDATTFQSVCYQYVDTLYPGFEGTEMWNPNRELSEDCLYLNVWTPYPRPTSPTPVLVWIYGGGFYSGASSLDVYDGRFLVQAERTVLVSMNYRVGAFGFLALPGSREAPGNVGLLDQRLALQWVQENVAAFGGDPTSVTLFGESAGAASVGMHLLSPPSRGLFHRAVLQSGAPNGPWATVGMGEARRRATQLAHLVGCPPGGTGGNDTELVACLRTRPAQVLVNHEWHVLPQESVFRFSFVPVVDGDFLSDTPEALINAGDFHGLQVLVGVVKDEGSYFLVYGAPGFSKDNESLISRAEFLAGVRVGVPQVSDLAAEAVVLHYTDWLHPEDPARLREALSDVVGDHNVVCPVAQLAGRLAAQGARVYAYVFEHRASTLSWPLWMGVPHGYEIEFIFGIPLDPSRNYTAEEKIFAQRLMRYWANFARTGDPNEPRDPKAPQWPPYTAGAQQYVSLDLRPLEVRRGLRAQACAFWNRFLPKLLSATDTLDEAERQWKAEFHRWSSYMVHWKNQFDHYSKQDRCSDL
Cholinesterase, sequence (Q03311 whole entry): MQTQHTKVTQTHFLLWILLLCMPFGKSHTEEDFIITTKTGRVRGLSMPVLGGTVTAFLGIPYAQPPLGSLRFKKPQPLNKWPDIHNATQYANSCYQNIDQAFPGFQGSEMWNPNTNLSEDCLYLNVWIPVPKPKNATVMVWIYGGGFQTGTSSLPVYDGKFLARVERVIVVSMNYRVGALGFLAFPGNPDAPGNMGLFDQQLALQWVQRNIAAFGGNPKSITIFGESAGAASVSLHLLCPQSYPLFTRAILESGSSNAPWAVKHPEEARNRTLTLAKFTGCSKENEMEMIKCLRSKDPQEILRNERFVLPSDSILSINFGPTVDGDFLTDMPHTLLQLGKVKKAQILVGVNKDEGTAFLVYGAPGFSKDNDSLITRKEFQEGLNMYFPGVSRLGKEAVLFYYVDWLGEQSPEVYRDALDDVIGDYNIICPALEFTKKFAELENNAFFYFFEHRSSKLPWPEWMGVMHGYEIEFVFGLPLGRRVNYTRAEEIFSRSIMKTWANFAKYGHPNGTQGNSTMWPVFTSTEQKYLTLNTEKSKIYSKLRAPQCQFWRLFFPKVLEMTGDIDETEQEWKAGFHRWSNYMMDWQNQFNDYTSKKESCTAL

SMILES	Ratio IC50 (Mus musculus)	inhibition (Acetylcholinesterase [2]) [%]	inhibition (Acetylcholinesterase [3]) [%]	further results
CCC1(c2cccc(O)c2)CCCCN(CCCCCN2CCCC[C@@](CC)(c3cccc(O)c3)C2)C1 (single isomer, unassigned; (-))	0.048	–	–	IC50 (Acetylcholinesterase [1]): 1 µM; IC50 (Cholinesterase): 0.192 µM
CC[C@@]1(c2cccc(O)c2)CCCCN(CCCCCCCN2CCCC[C@@](CC)(c3cccc(O)c3)C2)C1	0.38	–	–	–
CC[C@@]1(c2cccc(O)c2)CCCCN(CCCN2CCCC[C@@](CC)(c3cccc(O)c3)C2)C1	0.0031	–	–	–
CC[C@@]1(c2cccc(O)c2)CCCCN(CCCCCCCCCCCN2CCCC[C@@](CC)(c3cccc(O)c3)C2)C1	3.1	–	–	–
CC[C@@]1(c2cccc(O)c2)CCCCN(CCCCN2CCCC[C@@](CC)(c3cccc(O)c3)C2)C1	0.0049	–	–	–
CC[C@@]1(c2cccc(O)c2)CCCCN(CCCCCCCCCCCCN2CCCC[C@@](CC)(c3cccc(O)c3)C2)C1	2.4	–	–	–
CC[C@@]1(c2cccc(O)c2)CCCCN(CCCCCCN2CCCC[C@@](CC)(c3cccc(O)c3)C2)C1	0.098	–	–	–
CC[C@@]1(c2cccc(O)c2)CCCCN(CCCCCCCCN2CCCC[C@@](CC)(c3cccc(O)c3)C2)C1	0.8	15.2	0	–
CCC1(c2cccc(O)c2)CCCCN(C)C1 (single isomer, unassigned; (-)) [MEPTAZINOL]	0.37	0	–	IC50 (Acetylcholinesterase [1]): 41 µM; IC50 (Cholinesterase): 15 µM
CC[C@@]1(c2cccc(O)c2)CCCCN(CCCCCCCCCCN2CCCC[C@@](CC)(c3cccc(O)c3)C2)C1	1.8	98.4	95.8	IC50 (Acetylcholinesterase [4]): 5.8 µM
CC[C@@]1(c2cccc(O)c2)CCCCN(CCCCCCCCCN2CCCC[C@@](CC)(c3cccc(O)c3)C2)C1	2.6	99.2	90.8	IC50 (Acetylcholinesterase [4]): 16.6 µM
CC[C@@]1(c2cccc(O)c2)CCCCN(CCN2CCCC[C@@](CC)(c3cccc(O)c3)C2)C1	0.0029	–	–	–
CC[N+](C)(CC)CCC[n+]1c(-c2ccccc2)c2cc(N)ccc2c2ccc(N)cc21	–	98.6	85.6	–
